Assay outcomes (PubChem BioAssay)
proCasp3 act – activates human procaspase-3. P42574. AID 463141. activation, % at 8.5 µM. actives 0.11% (n = 330,000). recombinant procaspase-3 D3A, Ac-DEVD-pNA absorbance 405 nm;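 active = activation above the mean of all tested compounds plus 3 SD, cut at about 21% in these data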;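 also: 0% = DMSO alone and 100% = DMSO wells spiked with extra 5 µM PC-3 D3A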
Target sequence (P42574 whole entry D9A/D28A/D175A): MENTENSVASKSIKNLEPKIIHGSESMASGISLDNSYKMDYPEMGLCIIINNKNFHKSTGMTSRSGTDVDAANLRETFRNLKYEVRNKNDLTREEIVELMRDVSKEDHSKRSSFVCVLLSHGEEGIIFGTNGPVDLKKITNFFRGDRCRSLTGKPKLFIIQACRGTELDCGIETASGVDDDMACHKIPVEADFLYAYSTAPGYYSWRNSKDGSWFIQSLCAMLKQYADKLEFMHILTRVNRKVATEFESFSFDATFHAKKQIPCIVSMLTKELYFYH
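Assay system – Procaspase-3 D3A mutant, all three cleavage aspartates alanine · Controls – DMSO-only low control, 5 µM PC-3 D3A high control · Schedule – 1 h compound preincubation, 2 h substrate hydrolysis at 25 °C · Signal – 405 nm absorbance of p-nitroaniline, reads at 0 and 120 min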
proCasp7 act – counter-screen: procaspase-7 (human) activation | P55210 | recombinant procaspase-7, Ac-DEVD-pNA absorbance 405 nm; D23A/D198A/D206A triple mutant, cannot self-cleave; scale: DMSO 0, 5 µM enzyme 100 | activation, % at 8.5 µM | actives 0.093% (n = 330,000) | AID 463210;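 active = percent activation above the screen-wide mean plus 3 SD, cut at about 25% in these data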
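Assay system: Uncleavable procaspase-7 mutant enzyme / Input: 2 µM procaspase-7 mutant as dispensed / Dosing: single nominal 8.5 µM compound dose, 0.8% DMSO final / Timing: 1 h enzyme–compound preincubation and 2 h substrate reaction, both 25 °C / Detection: p-Nitroaniline absorbance at 405 nm, read at 0 and 120 min / Replication: singlicate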
KLK7 zymogen act – activators of human kallikrein-7 zymogen | purified proKLK7, EDANS-DABCYL substrate fluorescence; 100% is mature enzyme control, 0% vehicle | P49862 | actives 0.9% (n = 370,000) | AID 652039 | activation, % at 7 µM;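 active = activation above the mean of all tested compounds plus 3 SD, computed per campaign excluding outliers beyond control limits, cut at about 13% in these data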
Neddyl block – inhibitors of human cullin neddylation | calls only at 25 µM | P61081+Q13564 | TR-FRET cullin neddylation, biochemical | AID 651699 | actives 0.58% (n = 360,000); in the data active = inhibition above about 36%
Neddyl inh conf – confirmation of human cullin neddylation inhibitors; shares compounds with Neddyl block; TR-FRET cullin neddylation biochemical assay; calls only at 25 µM; actives 13% (n = 1,800); in the data active = inhibition above about 40%;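 also: neddylation substrate is the cullin 1 ring ligase complex with SKP2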
* marks the source's active call; other numbers are inactive results; i = inactive; . = not tested or not shown; + = active, no number. Only some compounds are listed: those with a hit (about 1.6% of all), similar ones and a draw of the others.

SMILES | proCasp3 act | proCasp7 act | KLK7 zymogen act | Neddyl block | Neddyl inh conf
Nc1cccc2c(=O)[nH][nH]c(=O)c12 | . | . | 6 | + | +
COc1ccc(-c2cc3nc4c(c(N5CCC6(CC5)OCCO6)n3n2)CCC4)cc1 | -1 | -5 | 0 | . | .
Cc1ccc(-c2nn(CC(=O)O)c(=O)c3ccccc23)cc1 | -1 | 4 | 0 | i | .
CCC1CCCCN1CCCNC(=O)c1ccc2c(=O)n(CCOC)c(=O)[nH]c2c1 (stereo not given) | 4 | 2 | -12 | i | .
O=C(O)c1ccc(-n2cccc2/C=N\NC(=O)c2cc3cc(Br)ccc3o2)cc1 | 5 | -2 | 1 | + | .
CCN(CC)C(=O)c1sc2nc(-c3ccncc3)[nH]c(=O)c2c1C | 0 | 18 | -2 | + | +
CC1C(O)=C(c2nc3ccccc3[nH]2)C(=N)N1c1ccccc1 (stereo not given) | 3 | 5 | -1 | + | i
Cc1nc2scc(C)n2c(=O)c1S(=O)(=O)NCc1ccccc1Cl | -2 | 0 | -1 | + | i
CNc1nc(NCc2ccccc2)c2sccc2n1 | . | . | 0 | i | .
CCC1CCCCN1C(=O)c1cc2c(=O)n3cccc(C)c3nc2s1 (stereo not given) | -2 | -3 | . | + | i
Cc1cccc(-c2cccc3c4c([nH]c23)[C@@H]2C[C@H](N(C)C(=S)Nc3ccc(C#N)cc3)[C@H]([C@H](C)O)CN2CC4)c1 | . | . | 1 | . | .
Cc1ccc2cc(C#N)c(NCCNC(=S)NCCCN(C)C)nc2c1C | 2 | -7 | 3 | . | .
OC[C@@H]1CN(Cc2ccco2)C[C@H](n2cnc3c(Nc4ccccc4)ncnc32)O1 | . | . | 0 | + | .
N=c1c(C(=O)NCc2ccco2)cc2c(=O)n3ccccc3nc2n1CC1CCCO1 (stereo not given) | -11 | -13 | 9 | . | .
COc1ccc2[nH]c(=O)c(CN(Cc3nnnn3Cc3ccc(F)cc3)CC3CCCO3)cc2c1 (stereo not given) | -1 | -4 | 3 | + | i
CCc1cc2c(nc1CC)CCCN2S(=O)(=O)c1ccc(C(F)(F)F)cc1 | . | . | 1 | . | .
COC(=O)c1ccc(C(=O)OC)c(NC(=O)CSCc2ccccc2Br)c1 | 0 | 0 | -1 | i | .
COc1ccc(C(=O)Oc2ccc3oc(=O)sc3c2)cc1 | -14 | -19 | 0 | i | .
CC1CCN(c2nc3ccccn3c(=O)c2C=O)CC1 | -6 | 7 | 0 | i | .
Fc1ccc2[nH]c3c(NCc4ccccc4)ncnc3c2c1 | -11 | -7 | 0 | + | .
COc1ccc(S(=O)(=O)Nc2c(NC3CCCCC3)c3ccccc3oc2=O)cc1OC | 10 | 0 | 1 | + | i
Cc1ncc(CC(=O)n2cc(C(=O)c3cc(F)ccc3O)cn2)s1 | -5 | 8 | 1 | + | i
COc1cc(N(C)C)ccc1[C@]1(O)C(=O)N(C)c2ccc(Br)cc21 | . | . | -1 | i | .
CC(C)(C)C1c2[nH]c3ccccc3c2CCN1Cc1cccc(OCCO)c1 (stereo not given) | -3 | -3 | 4 | + | i
O=C1N2Cc3ccccc3C2CS(=O)(=O)N1C1CCCC1 (stereo not given) | . | . | 0 | . | .
SMILES | proCasp3 act | proCasp7 act | KLK7 zymogen act | Neddyl block | Neddyl inh conf
COc1cccc(CNc2ccc3[nH]c(=O)[nH]c3c2)c1OCc1ccc(F)cc1 | . | . | 1 | + | i
CC(C)c1cc(NCCN2CCOCC2)n2c(nc3ccccc32)c1C#N | . | . | 0 | + | i
CCSC1=C(C#N)C(CC(C)C)C2=C(CCCC2=O)N1 (stereo not given) | -8 | 10 | 2 | + | i
CCn1c(=O)n(CC(=O)N2CCC(C)CC2)c(=O)c2ccccc21 | . | . | -1 | . | .
O=C(CCn1nnc(-c2cccs2)n1)N1CCCCC1 | . | . | 0 | . | .
Cn1c(SCc2ccc(Cl)cc2)nnc1-c1ccc2nonc2c1 | -4 | -13 | 0 | + | i
Cc1nn(-c2ccccc2)c2sc(C(=O)N3CCN(Cc4ccc(F)cc4)CC3)cc12 | . | . | 0 | . | .
Cc1cccc2cc(C#N)c(N3CCN(C)CC3)nc12 | 0 | 10 | 6 | i | .
Nc1ccc(O)cc1C(=O)OCC(=O)c1ccc(C2CCCCC2)cc1 | -9 | -2 | -10 | + | .
COc1ccc(-c2nnc(SCC(=O)NN=C(C)c3cccc4ccccc34)n2-c2ccccc2)cc1 | . | . | 0 | . | .
